Measured values from ChEMBL document CHEMBL1629514, “Synthesis, biological activity, and evaluation of the mode of action of novel antitubercular benzofurobenzopyrans substituted on A ring” (Eur J Med Chem, 2010).
≈ marks a conversion by molar mass, not a printed value.

Assays:
Vero = test: Cytotoxicity against african green monkey Vero cells assessed as cell growth after 48 hrs by hemocytometry; type: cell-based; conditions: Chlorocebus sabaeus
Procedure, shortened: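 VERO cells grown in DMEM with 10% v/v FBS plus penicillin/streptomycin, 37 °C, humidified 5% CO2. Log-phase cells seeded in 24-well plates and allowed to attach 3 h. Compounds diluted in DMSO (final ≤0.4% v/v) and tested at 10^-8 to 10^-4 M. Cells counted after 48 h. Two experiments in duplicate; mean used to derive IC50.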

[1] = Selectivity index, ratio of IC50 for african green monkey VERO cells to MIC95 for Mycobacterium tuberculosis H37Rv; type: functional
Procedure, shortened: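 VERO cells grown in DMEM with 10% FBS at 37 °C and 5% CO2. Seeded at 2×10^4 cells/mL and allowed to attach for 3 h. Compounds added at 10^-8 to 10^-4 M (DMSO ≤0.4% v/v) and cells counted by hemocytometer after 48 h. IC50 from means of two experiments in duplicate. SI is VERO IC50 divided by the M. tuberculosis MIC95.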

[2] = test system: Mycobacterium tuberculosis; test: Antimycobacterial activity against Mycobacterium tuberculosis H37Rv after 6 days by Microdilution Resazurin assay; type: functional; conditions: 144 h
Procedure, shortened: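 M. tuberculosis H37Rv grown in 7H9 with 10% ADC enrichment. Two-fold serial dilutions from 500 to 0.9 µg/mL, using DMSO stocks, in 7H9. Incubated at 37 °C for 6 days, then 0.01% resazurin added and incubated a further 24 h. MIC is the lowest concentration preventing the blue-to-pink colour change. DMSO growth controls and isoniazid (1 µg/mL to 1 ng/mL) were included.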

[3] = test system: Mycolicibacterium smegmatis; test: Antimycobacterial activity against Mycobacterium smegmatis mc2155 assessed as inhibition of mycolic acid biosynthesis at 1 to 25 ug/ml after 15 mins; type: functional
Procedure, shortened: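 Cell-free assay on cell wall extracts from bacteria washed in phosphate buffer and disrupted at 0.8 kbar, using 500 µg extract protein. Buffer was 100 mM potassium phosphate pH 7.0 with 3 mM MgCl2, 7 mM KHCO3, 7 mM ATP and 0.7 mM CoASH. Compounds (5% v/v DMSO final) preincubated 15 min at 37 °C, then [1-14C]acetate added for 60 min at 37 °C. Reactions saponified and mycolate profiles run on TLC; % inhibition taken against control. Thiolactomycin was the reference, run at two concentrations.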

[4] = test system: Mycobacterium tuberculosis; test: Antimycobacterial activity against Mycobacterium tuberculosis; type: functional
[5] = test system: Mycolicibacterium smegmatis; test: Antimycobacterial activity against Mycobacterium smegmatis; type: functional

COc1cccc2oc3ccc4c(c3c12)C=CC(C)(C)O4
IC50 (Vero): 280 µM
Selectivity Index [1]: 6.2
MIC95 [2]: 45 µM (≈ 12.6 µg/mL)
inhibition (INH) [3]: >60%

NNC(=O)c1ccncc1 [ISONIAZID]
IC50 (Vero): > 100 µM
MIC95 [2]: 1.8 µM (≈ 0.247 µg/mL)

CC(=O)c1ccc2oc3ccc4c(c3c2c1)CCC(C)(C)O4
MIC95 [2]: > 340 µM

CC1(C)C=Cc2c(ccc3oc4cc(-c5ccc6c(c5)oc5ccc7c(c56)C=CC(C)(C)O7)ccc4c23)O1
MIC95 [2]: > 200 µM

COc1cccc2c1oc1ccc3c(c12)C=CC(C)(C)O3
IC50 (Vero): 100 µM
Selectivity Index [1]: 2.2
MIC95 [2]: 45 µM (≈ 12.6 µg/mL)
inhibition (INH) [3]: >60%

CC1(C)C=Cc2c(ccc3oc4cc(Br)ccc4c23)O1
Selectivity Index [1]: 93.3
MIC95 [2]: 37.5 µM (≈ 12.3 µg/mL)

CC1(C)CCc2c(ccc3oc4ccc(O)cc4c23)O1
IC50 (Vero): 18 µM
Selectivity Index [1]: 0.4
MIC95 [2]: 46.5 µM (≈ 12.5 µg/mL)

CC1(C)C=Cc2c(ccc3oc4cccc(O)c4c23)O1
IC50 (Vero): 9.1 µM
Selectivity Index [1]: 0.1
MIC95 [2]: 95 µM (≈ 25.3 µg/mL)

COc1ccc2c(c1)oc1ccc3c(c12)C=CC(C)(C)O3
IC50 (Vero): 100 µM
Selectivity Index [1]: 1.1
MIC95 [2]: 89 µM (≈ 24.9 µg/mL)
inhibition (INH) [3]: >60%

COc1ccc2oc3ccc4c(c3c2c1)C=CC(C)(C)O4
IC50 (Vero): 100 µM
Selectivity Index [1]: 2.2
MIC95 [2]: 45 µM (≈ 12.6 µg/mL)
inhibition (INH) [3]: >60%

CC1(C)C=Cc2c(ccc3oc4c(Cl)cccc4c23)O1
IC50 (Vero): 100 µM
Selectivity Index [1]: 1.2
MIC95 [2]: 87.5 µM (≈ 24.9 µg/mL)

COc1cccc2c1C(=O)c1c(O)c3c(c(O)c1C2=O)C[C@@](O)(C(=O)CO)C[C@@H]3O[C@H]1C[C@H](N)[C@H](O)[C@H](C)O1 [DOXORUBICIN]
IC50 (Vero): 3.6 µM

CC1(C)C=Cc2c(ccc3oc4cccc(Cl)c4c23)O1
IC50 (Vero): 100 µM
Selectivity Index [1]: 2.3
MIC95 [2]: 43.8 µM (≈ 12.5 µg/mL)

CC1(C)C=Cc2c(ccc3oc4ccc(Cl)cc4c23)O1
IC50 (Vero): 290 µM
Selectivity Index [1]: 0.8
MIC95 [2]: 353 µM (≈ 101 µg/mL)

CC1(C)C=Cc2c(ccc3oc4ccc(O)cc4c23)O1
IC50 (Vero): 5 µM
Selectivity Index [1]: 0.1
MIC95 [2]: 47 µM (≈ 12.5 µg/mL)

COc1ccc2oc3cc4c(cc3c2c1)OC(C)(C)C=C4
Selectivity Index [1]: 83.2
MIC95 [2]: 89 µM (≈ 24.9 µg/mL)

CC1(C)C=Cc2c(ccc3oc4cc(O)ccc4c23)O1
IC50 (Vero): 9.2 µM
Selectivity Index [1]: 0.4
MIC95 [2]: 23.5 µM (≈ 6.26 µg/mL)

CC1(C)C=Cc2c(ccc3oc4ccccc4c23)O1
IC50 (Vero): 320 µM
Selectivity Index [1]: 3.2
MIC95 [2]: 100 µM (≈ 25 µg/mL)

CC1(C)C=Cc2c(ccc3oc4c(O)cccc4c23)O1
IC50 (Vero): 3.3 µM
Selectivity Index [1]: 0.1
MIC95 [2]: 23.5 µM (≈ 6.26 µg/mL)

CC1(C)C=Cc2c(ccc3c2oc2ccc4c(c23)C=CC(C)(C)O4)O1
MIC95 [2]: > 300 µM

CC(=O)c1ccc2oc3ccc4c(c3c2c1)C=CC(C)(C)O4
MIC95 [2]: > 1710 µM

CC1(C)C=Cc2c(ccc3oc4ccncc4c23)O1
MIC95 [4]: 16 µg/mL (≈ 63.7 µM)
MIC95 [5]: 8 µg/mL (≈ 31.8 µM)
